Experimental data published in ChEMBL document CHEMBL1148000, “Naphthyl piperazines with dual activity as 5-HT1D antagonists and 5-HT reuptake inhibitors” (Bioorg Med Chem Lett, 2007).
The source made the active and inactive calls. The rule behind the calls is not given here.

Experiments:
[1] = molecular target: 5-hydroxytryptamine receptor 1B (Homo sapiens, UniProt P28222); test: Displacement of [3H]GR-125743 from human 5HT1B expressed in LM(tk-) cells; assay type: cell-based
Method in brief: (§1)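 Human 5-HT1B or 5-HT1D receptors were cloned into L-M(tk-) cells, and membrane homogenates were prepared from these cells. Binding used [3H]-GR125743 as radioligand. Ki (nM) is the mean of runs in triplicate.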

[2] = molecular target: T1, 5-hydroxytryptamine receptor 1D (Homo sapiens, UniProt P28221); test: Antagonist activity at human 5HT1D expressed in LM(tk-) cells by [35S]GTPgamma binding assay; assay type: functional, cell-based
Method in brief: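 5-HT dose–response curves for [35S]GTPγS binding were run in LM(tk-) cells stably expressing the human 5-HT1D receptor. Antagonism was read as the rightward shift of these curves. Results are given as KB or as % displacement at 30 nM.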

[3] = molecular target: Sodium-dependent serotonin transporter (Homo sapiens, UniProt P31645); test: Displacement of [3H]citalopram from human 5HT transporter expressed in HEK293 cells; assay type: cell-based
Method in brief: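 Human serotonin transporter was expressed in HEK293 cells. Inhibition was measured as displacement of [3H]-citalopram. Ki (nM) is the mean of runs in triplicate.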

[4] = molecular target: T1, 5-hydroxytryptamine receptor 1D; test: Displacement of [3H]GR-125743 from human 5HT1D expressed in LM(tk-) cells; assay type: cell-based; method in brief: as §1
D(2) dopamine receptor = D(2) dopamine receptor (Rattus norvegicus, UniProt P61169); test: Displacement of [3H]raclopride from dopamine D2 receptor in rat caudate membranes; assay type: cell membranes, Membrane
Method in brief: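 D2 binding was measured in rat caudate membranes with [3H]-raclopride. Ki (nM) is the mean of runs in triplicate.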

[5] = molecular target: T2, Adrenergic receptor alpha-1 (Rattus norvegicus, UniProt P15823+P23944+P43140); test: Displacement of [3H]prazosin from adrenergic alpha-1 receptor in rat cortical membranes; assay type: cell membranes, Membrane
T2 sequence (P15823 whole entry): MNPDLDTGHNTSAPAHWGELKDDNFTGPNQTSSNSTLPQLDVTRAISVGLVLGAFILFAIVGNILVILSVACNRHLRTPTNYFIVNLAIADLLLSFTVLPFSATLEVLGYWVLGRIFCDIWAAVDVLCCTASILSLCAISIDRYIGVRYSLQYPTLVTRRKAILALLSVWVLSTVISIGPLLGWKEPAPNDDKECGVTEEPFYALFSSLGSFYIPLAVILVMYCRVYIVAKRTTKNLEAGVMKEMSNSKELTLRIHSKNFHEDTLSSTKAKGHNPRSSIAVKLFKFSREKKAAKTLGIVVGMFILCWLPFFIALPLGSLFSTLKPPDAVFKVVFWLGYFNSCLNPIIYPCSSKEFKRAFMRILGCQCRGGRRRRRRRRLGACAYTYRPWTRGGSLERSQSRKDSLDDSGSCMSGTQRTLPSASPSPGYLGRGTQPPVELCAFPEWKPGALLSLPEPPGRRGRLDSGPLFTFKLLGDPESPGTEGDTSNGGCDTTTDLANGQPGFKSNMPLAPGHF
T2 sequence (P23944 whole entry): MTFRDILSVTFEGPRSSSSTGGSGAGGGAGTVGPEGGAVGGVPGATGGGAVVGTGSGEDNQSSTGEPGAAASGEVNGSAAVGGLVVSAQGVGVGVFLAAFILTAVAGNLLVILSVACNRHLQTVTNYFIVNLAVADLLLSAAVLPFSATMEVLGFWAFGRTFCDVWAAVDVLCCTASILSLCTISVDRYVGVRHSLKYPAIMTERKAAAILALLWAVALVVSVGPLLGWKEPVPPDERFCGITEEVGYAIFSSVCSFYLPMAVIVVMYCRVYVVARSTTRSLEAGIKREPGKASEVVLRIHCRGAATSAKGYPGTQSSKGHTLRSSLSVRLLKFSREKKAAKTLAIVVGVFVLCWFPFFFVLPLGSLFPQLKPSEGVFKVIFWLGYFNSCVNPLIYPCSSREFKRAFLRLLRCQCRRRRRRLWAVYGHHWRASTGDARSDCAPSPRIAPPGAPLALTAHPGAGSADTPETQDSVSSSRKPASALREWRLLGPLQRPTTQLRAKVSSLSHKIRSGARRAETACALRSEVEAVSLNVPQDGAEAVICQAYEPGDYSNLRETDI
T2 sequence (P43140 whole entry): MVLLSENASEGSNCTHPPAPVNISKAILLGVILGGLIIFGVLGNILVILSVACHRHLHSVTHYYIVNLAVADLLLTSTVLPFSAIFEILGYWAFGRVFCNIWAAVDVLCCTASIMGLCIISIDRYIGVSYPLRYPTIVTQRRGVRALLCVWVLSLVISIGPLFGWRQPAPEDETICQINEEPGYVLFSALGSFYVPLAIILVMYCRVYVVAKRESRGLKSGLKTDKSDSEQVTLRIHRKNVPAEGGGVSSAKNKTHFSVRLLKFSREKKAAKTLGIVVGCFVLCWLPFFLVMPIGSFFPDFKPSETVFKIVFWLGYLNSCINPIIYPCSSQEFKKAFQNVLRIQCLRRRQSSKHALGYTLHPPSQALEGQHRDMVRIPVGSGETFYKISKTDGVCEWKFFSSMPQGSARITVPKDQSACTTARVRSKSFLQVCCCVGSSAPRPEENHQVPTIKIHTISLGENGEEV
Method in brief: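 Rat cortex membranes were used, with [3H]-prazosin as radioligand for α1 binding. Ki (nM) is the mean of runs in triplicate.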

[6] = molecular target: T3, 5-hydroxytryptamine receptor 1A (Homo sapiens, UniProt P08908); test: Displacement of [3H]8-OH-DPAT from human 5HT1A expressed in LM(tk-) cells; assay type: cell-based
T3 sequence (P08908 whole entry): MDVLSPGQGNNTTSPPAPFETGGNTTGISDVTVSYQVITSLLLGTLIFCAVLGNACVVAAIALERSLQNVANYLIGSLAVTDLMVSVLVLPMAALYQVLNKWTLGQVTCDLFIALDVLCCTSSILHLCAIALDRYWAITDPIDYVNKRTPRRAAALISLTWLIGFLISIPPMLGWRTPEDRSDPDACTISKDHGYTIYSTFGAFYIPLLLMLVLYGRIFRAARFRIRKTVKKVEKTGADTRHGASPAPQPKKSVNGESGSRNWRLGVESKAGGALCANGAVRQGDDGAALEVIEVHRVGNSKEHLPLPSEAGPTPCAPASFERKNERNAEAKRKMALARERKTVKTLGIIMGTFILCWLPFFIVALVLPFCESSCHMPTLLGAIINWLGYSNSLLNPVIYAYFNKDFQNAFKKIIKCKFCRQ
Method in brief: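 Human 5-HT1A was cloned into L-M(tk-) cells, and membrane homogenates were prepared. Binding used [3H]-8-OH-DPAT as radioligand. Ki (nM) is the mean of runs in triplicate.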

[7] = molecular target: T1, 5-hydroxytryptamine receptor 1D; test: Functional antagonism of 5-HT-stimulated GTP-gamma-[35S] binding to human 5HT1D expressed in LM(tk-) cells at 30 nM; set-up: scale not given: the % may be the effect or the level left
Hypothalamus = test: Increase in extracellular 5HT level in guinea pig hypothalamus at 10 mg/kg, po after 3 hrs; assay type: functional, organism-based; set-up: dose 10 mg/kg; details: Cavia porcellus
Method in brief: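 Microdialysis was done in the hypothalamus of freely moving guinea pigs. Dosing was 10 mg/kg po. Extracellular 5-HT is expressed as a percentage of a pre-injection control period, assessed over 3 h post-dose, as means + SEM.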

T1 sequence (P28221 whole entry): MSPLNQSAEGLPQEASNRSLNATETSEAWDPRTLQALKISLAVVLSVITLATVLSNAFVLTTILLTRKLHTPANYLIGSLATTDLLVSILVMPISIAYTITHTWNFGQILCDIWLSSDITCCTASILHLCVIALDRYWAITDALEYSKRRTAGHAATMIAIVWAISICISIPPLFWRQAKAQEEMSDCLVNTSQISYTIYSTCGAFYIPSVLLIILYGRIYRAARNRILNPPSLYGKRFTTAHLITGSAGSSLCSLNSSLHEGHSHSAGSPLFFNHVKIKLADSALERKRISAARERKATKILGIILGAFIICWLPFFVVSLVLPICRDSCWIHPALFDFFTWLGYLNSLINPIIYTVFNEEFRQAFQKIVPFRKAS
Sodium-dependent serotonin transporter, sequence (P31645 whole entry): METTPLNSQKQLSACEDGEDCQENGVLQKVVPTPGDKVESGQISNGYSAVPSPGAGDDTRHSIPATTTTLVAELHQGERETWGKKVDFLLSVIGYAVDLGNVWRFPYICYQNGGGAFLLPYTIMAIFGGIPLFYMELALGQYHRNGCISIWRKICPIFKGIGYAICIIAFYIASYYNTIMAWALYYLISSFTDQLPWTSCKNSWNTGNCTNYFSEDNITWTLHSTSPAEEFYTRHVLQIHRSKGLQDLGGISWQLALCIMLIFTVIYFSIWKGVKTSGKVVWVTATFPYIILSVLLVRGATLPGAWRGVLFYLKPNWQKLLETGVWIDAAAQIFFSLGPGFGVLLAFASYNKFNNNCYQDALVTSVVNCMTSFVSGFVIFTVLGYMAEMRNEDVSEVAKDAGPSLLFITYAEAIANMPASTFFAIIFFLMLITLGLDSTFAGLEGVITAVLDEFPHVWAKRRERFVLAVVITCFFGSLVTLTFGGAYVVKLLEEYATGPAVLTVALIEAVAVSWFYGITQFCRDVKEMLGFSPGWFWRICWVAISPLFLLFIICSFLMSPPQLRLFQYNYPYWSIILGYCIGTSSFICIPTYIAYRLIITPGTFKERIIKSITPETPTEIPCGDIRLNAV
5-hydroxytryptamine receptor 1B, sequence (P28222 whole entry): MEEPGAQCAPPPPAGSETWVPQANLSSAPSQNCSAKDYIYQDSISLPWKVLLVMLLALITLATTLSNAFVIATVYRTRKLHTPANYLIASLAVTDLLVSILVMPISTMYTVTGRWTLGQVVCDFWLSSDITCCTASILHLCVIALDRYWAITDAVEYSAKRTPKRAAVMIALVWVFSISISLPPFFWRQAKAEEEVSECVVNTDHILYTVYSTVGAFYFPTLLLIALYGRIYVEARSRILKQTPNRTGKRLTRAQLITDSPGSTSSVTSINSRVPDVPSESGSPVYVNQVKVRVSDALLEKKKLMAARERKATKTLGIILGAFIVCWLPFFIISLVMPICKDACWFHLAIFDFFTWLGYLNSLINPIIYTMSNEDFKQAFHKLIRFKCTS
D(2) dopamine receptor, sequence (P61169 whole entry): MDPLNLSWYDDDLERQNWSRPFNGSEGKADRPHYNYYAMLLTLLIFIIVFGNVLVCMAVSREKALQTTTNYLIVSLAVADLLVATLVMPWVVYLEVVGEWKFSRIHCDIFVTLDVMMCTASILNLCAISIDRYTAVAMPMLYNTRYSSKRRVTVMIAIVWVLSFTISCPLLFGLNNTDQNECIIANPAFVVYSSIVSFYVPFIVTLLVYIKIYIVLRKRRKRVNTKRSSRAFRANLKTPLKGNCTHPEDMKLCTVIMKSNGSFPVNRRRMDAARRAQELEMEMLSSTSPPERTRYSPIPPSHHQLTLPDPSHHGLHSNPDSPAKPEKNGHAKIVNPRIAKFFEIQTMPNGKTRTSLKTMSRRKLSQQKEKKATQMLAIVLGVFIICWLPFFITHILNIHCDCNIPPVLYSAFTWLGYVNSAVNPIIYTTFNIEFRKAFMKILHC

C[C@@H]1CN(c2cccc3cc(F)ccc23)CCN1CCC1OCCc2cc(C(N)=O)ccc21 (some centres undefined)
Ki [1]: 281 nM
Kb [2]: 0.01 nM
Ki [3]: 0.8 nM
Ki [4]: 56 nM
Ki (D(2) dopamine receptor): 4.7 nM
Ki [5]: 16 nM

C[C@H]1CN(c2cccc3cc(C#N)ccc23)CCN1CC[C@H]1OCc2cc(C(N)=O)ccc21
Ki [1]: 88 nM
Kb [2]: 0.18 nM
Ki [3]: 1.3 nM
Ki [4]: 1.8 nM
Ki (D(2) dopamine receptor): 346 nM
Ki [5]: 338 nM

NC(=O)c1ccc2c(c1)CCO[C@H]2CCN1CCN(c2ccc3cc(F)ccc3c2)CC1
Ki [1]: > 1000 nM
Kb [2]: 0.86 nM
Ki [3]: 8.1 nM
Ki [4]: 10 nM
Ki (D(2) dopamine receptor): 704 nM
Ki [5]: 96 nM

C[C@H]1CN(c2cccc3cc(F)ccc23)CCN1CC[C@H]1OCc2cc(C(N)=O)ccc21
Ki [1]: > 1000 nM
Kb [2]: 1.9 nM
Ki [3]: 8.8 nM
Ki [4]: 67 nM
Ki (D(2) dopamine receptor): 107 nM
Ki [6]: 13 nM
Ki [5]: 43 nM

C[C@@H]1CN(c2cccc3cc(F)ccc23)CCN1CC[C@H]1OCCc2cc(C(N)=O)ccc21
Ki [1]: 91 nM
Kb [2]: 11.1 nM
Ki [3]: 7.4 nM
Ki [4]: 88 nM
Ki (D(2) dopamine receptor): 78 nM
Ki [6]: 105 nM
Ki [5]: 74 nM

C[C@H]1CN(c2cccc3cc(C#N)ccc23)CCN1CC[C@@H]1OCCc2cc(C(N)=O)ccc21
Activity [7]: 124%
Ki [1]: 21 nM
Ki [3]: 2.2 nM
Ki [4]: 0.9 nM
Activity (Hypothalamus): Active
Ki (D(2) dopamine receptor): 287 nM
Ki [6]: 26 nM
Ki [5]: 353 nM

N#Cc1ccc2c(N3CCN(CC[C@@H]4OCCc5cc(C(N)=O)ccc54)CC3)cccc2c1
Activity [7]: 101%
Ki [1]: 15 nM
Ki [3]: 5.7 nM
Ki [4]: 1 nM
Ki (D(2) dopamine receptor): 88 nM
Ki [6]: 16 nM
Ki [5]: 178 nM

C[C@H]1CN(c2cccc3cc(F)ccc23)CCN1CC[C@@H]1OCc2cc(C(N)=O)ccc21
Ki [1]: 114 nM
Kb [2]: 0.05 nM
Ki [3]: 1.3 nM
Ki [4]: 14 nM
Ki (D(2) dopamine receptor): 26 nM
Ki [6]: 13 nM
Ki [5]: 64 nM

NC(=O)c1ccc2c(c1)CCOC2CCN1CC=C(c2c[nH]c3cc(F)ccc23)CC1 (centres undefined)
Ki [1]: 203 nM
Kb [2]: 4.3 nM
Ki [3]: 0.1 nM
Ki [4]: 8 nM
Ki (D(2) dopamine receptor): 42 nM
Ki [5]: 0.7 nM

C[C@@H]1CN(c2cccc3cc(F)ccc23)CCN1CC[C@@H]1OCCc2cc(C(N)=O)ccc21
Ki [1]: 103 nM
Kb [2]: 0.01 nM
Ki [3]: 3 nM
Ki [4]: 7 nM
Ki (D(2) dopamine receptor): 71 nM
Ki [6]: 115 nM
Ki [5]: 80 nM

C[C@H]1CN(c2ccc3cc(F)ccc3c2)CCN1CC[C@@H]1OCCc2cc(C(N)=O)ccc21
Ki [1]: > 1000 nM
Kb [2]: 4.05 nM
Ki [3]: 2.1 nM
Ki [4]: 14 nM
Ki (D(2) dopamine receptor): 1170 nM
Ki [6]: 307 nM
Ki [5]: 91 nM
